Series [1] is described as follows: Toxicity in brine shrimp larvae. In kind it is organism-based. As to conditions: artemia, in vivo.
For series [2], the system named is Agrobacterium tumefaciens. Description: Antitumor activity against Agrobacterium tumefaciens-induced crown gall tumors in potato by disk test relative to control. In kind it is functional. The procedure, abridged:
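Crown gall tumors on potato discs were scored, and the read-out was % inhibition relative to control. The assay was run in-house.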

For the next series, the system named is A549. In words: Cytotoxicity against human A549 cells after 7 days. In kind it is functional. The conditions noted are these: A549, 168 h, read-out: ED50 (the source's name). The procedure, abridged:
(§1)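 This was a seven-day in vitro cytotoxicity test run under standard protocols on three solid tumor lines: A-549 (human lung carcinoma), MCF-7 (human breast carcinoma) and HT-29 (human colon adenocarcinoma). Adriamycin was the positive control.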

Another series deals with MCF7. In words: Cytotoxicity against human MCF7 cells after 7 days. In kind it is functional. As to conditions: MCF7, 168 h, read-out: ED50 (the source's name). The essentials: as §1
A further series has as its system HT-29. In words: Cytotoxicity against human HT-29 cells after 7 days. In kind it is functional. The conditions noted are these: HT-29, 168 h, read-out: ED50 (the source's name). The essentials: as §1

Values after ≈ are worked out from the molar mass of the structure shown.

Usually LC50 stands for the concentration that kills 50% of the test population. High values mean a less lethal substance, low ones a more lethal substance. In general, T/C refers to the result in the treated group divided by that in the control group, in per cent. Turning to `Oc1cccc(CCCCCCCCCCCCc2ccccc2)c1`, the LC50 in series [1] was 1.37 µg/mL (≈ 4.05 µM). In addition, the T/C in series [2] amounted to 39%. In addition, the EC50 with A549 turned out to be 1.85 µg/mL (≈ 5.46 µM); with MCF7, 2.09 µg/mL (≈ 6.17 µM); in the series on HT-29 it was 2.62 µg/mL (≈ 7.74 µM).
As for `COc1cccc2c1C(=O)c1c(O)c3c(c(O)c1C2=O)C[C@@](O)(C(=O)CO)C[C@@H]3O[C@H]1C[C@H](N)[C@H](O)[C@H](C)O1` [DOXORUBICIN], the figures for the EC50 in the series with A549, in the series with MCF7 and in the series with HT-29 were 0.00148 µg/mL (≈ 0.00272 µM), 0.147 µg/mL (≈ 0.27 µM) and 0.00669 µg/mL (≈ 0.0123 µM), respectively.
The compound `COc1ccc(-c2coc3cc(O)cc(O)c3c2=O)cc1` [BIOCHANIN] came in with an LC50 in series [1] of 107 µg/mL (≈ 376 µM). The T/C in series [2] was 54%. In addition, the EC50 amounted to 19.8 µg/mL (≈ 69.5 µM) in the series with A549, 5.49 µg/mL (≈ 19.3 µM) in the series with MCF7 and 28.4 µg/mL (≈ 99.8 µM) in the series on HT-29.
As to `Oc1cccc(CCCCCCCCC[C@H](O)c2ccccc2)c1` [KNEGLOMERATANOL], the LC50 in series [1] was 0.21 µg/mL (≈ 0.643 µM). The compound also showed a T/C in series [2] of 29%. The EC50 was 5.99 µg/mL (≈ 18.3 µM) in the series on A549, 2.32 µg/mL (≈ 7.11 µM) in the series with MCF7 and 9.33 µg/mL (≈ 28.6 µM) with HT-29.
With `CC(=O)c1c(O)cc(O)cc1CCCCCCCCc1ccccc1` [KNEGLOMERATANONE A], the LC50 in series [1] is 0.37 µg/mL (≈ 1.09 µM). In addition, the T/C in series [2] was found to be 38%. Also, the EC50 was determined as 3.89 µg/mL (≈ 11.4 µM) in the series on A549, 3.44 µg/mL (≈ 10.1 µM) in the series on MCF7 and 18.8 µg/mL (≈ 55.3 µM) with HT-29.
In series [1], `CCCCCCCCCCCCCc1cc(O)cc(O)c1C(C)=O` [KNEGLOMERATANONE B] had a 50% lethal concentration (LC50) of 1.92 µg/mL (≈ 5.74 µM). In series [2], this compound gave a T/C of 38%. The EC50 in the series on A549 was 2.3 µg/mL (≈ 6.88 µM); in the series on MCF7, 1.12 µg/mL (≈ 3.35 µM); in the series with HT-29, 6.56 µg/mL (≈ 19.6 µM).
The matching figures for `Oc1cccc(CCCCCCCCCCc2ccccc2)c1`: 0.45 µg/mL (≈ 1.45 µM), 54%, 35 µg/mL (≈ 113 µM), 7.76 µg/mL (≈ 25 µM) and 28.6 µg/mL (≈ 92.1 µM).
The compound `O=C(O)c1c(O)cccc1CCCCCCCCCCCCc1ccccc1` displayed an LC50 in series [1] of 1.24 µg/mL (≈ 3.24 µM). Also, the T/C in series [2] is reported as 61%. Moreover, the EC50 came to 15 µg/mL (≈ 39.2 µM) in the series with A549, 3.06 µg/mL (≈ 8 µM) in the series on MCF7 and 2.98 µg/mL (≈ 7.79 µM) in the series on HT-29.
As for `COc1ccc(-c2coc3cc(O)ccc3c2=O)cc1` [FORMONONETIN], the LC50 in series [1] came to 22.7 µg/mL (≈ 84.6 µM). Moreover, the T/C in series [2] is given as 79%. Moreover, the results for the EC50 in the series with A549, in the series with MCF7 and in the series on HT-29 were 2.87 µg/mL (≈ 10.7 µM), 1.96 µg/mL (≈ 7.31 µM) and 6.43 µg/mL (≈ 24 µM), respectively.
For `CCCCCCCCCCCCCCCc1cc(O)cc(O)c1` [CARDOL] the same measures were 7.65 µg/mL (≈ 23.9 µM), 41%, 2.37 µg/mL (≈ 7.39 µM), 2.41 µg/mL (≈ 7.52 µM) and 3.25 µg/mL (≈ 10.1 µM).
On to `Oc1cc(O)cc(CCCCCCCCCCc2ccccc2)c1`, for which, in series [1], the 50% lethal concentration (LC50) came to 0.47 µg/mL (≈ 1.44 µM). This compound registered a T/C in series [2] of 62%. The EC50 with A549 was 3.49 µg/mL (≈ 10.7 µM); in the series on MCF7, 2.69 µg/mL (≈ 8.24 µM); in the series on HT-29, 3.24 µg/mL (≈ 9.92 µM).
In series [1], `Oc1cc(O)cc(CCCCCCCCCCCCc2ccccc2)c1` had an LC50 of 0.33 µg/mL (≈ 0.931 µM). Also, the T/C in series [2] was 45%. Besides, the EC50 in the series with A549 turned out to be 3.26 µg/mL (≈ 9.2 µM); with MCF7, 1.84 µg/mL (≈ 5.19 µM); in the series on HT-29 it was 2.87 µg/mL (≈ 8.1 µM).
In turn, `CC(=O)c1c(O)cc(O)cc1CCCCCCCCCCc1ccccc1` gave a median lethal concentration (LC50) in series [1] of 0.18 µg/mL (≈ 0.488 µM). In series [2], this compound showed a T/C of 30%. The EC50 with A549 amounted to 3.22 µg/mL (≈ 8.74 µM); with MCF7, 2.87 µg/mL (≈ 7.79 µM); in the series with HT-29 it was 4.47 µg/mL (≈ 12.1 µM).

Values taken from ChEMBL document CHEMBL1149048, “Kneglomeratanol, kneglomeratanones A and B, and related bioactive compounds from Knema glomerata” (J Nat Prod, 1994).
